Experimental data taken from ChEMBL document CHEMBL1156992, “Identification and hit-to-lead exploration of a novel series of histamine H4 receptor inverse agonists” (Bioorg Med Chem Lett, 2010).

What was measured:
[1] = Metabolic stability in rat microsomes assessed as drug remaining after 10 mins; format: ADME, Microsome; details: for remaining at 10 min: read-out: Stability
In short: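 Compound incubated with rat liver microsomes. Parent remaining measured after 10 min, expressed as percent.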

Histamine H4 receptor [2] = target: T1, Histamine H4 receptor (Homo sapiens, UniProt Q9H3N8); test: Displacement of [3H]histamine dihydrochloride from human histamine H4 receptor after 2.5 hrs by scintillation proximity assay
In short: (§1)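 Human H4 receptor-expressing membranes (25 µg) incubated with 20 nM [³H]-histamine dihydrochloride and SPA beads. Buffer: 50 mM Tris pH 7.5, 5 mM EDTA, 0.5% BSA, 1% DMSO. Incubation 2.5 h at room temperature. Non-specific binding taken with excess histamine. Scintillation counting. IC50 from a 6-point semi-log dose-response, duplicate wells.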

Histamine H4 receptor [3] = target: T1, Histamine H4 receptor; test: Displacement of [3H]histamine human recombinant histamine H4 receptor; in short: as §1
Histamine H4 receptor [4] = target: T1, Histamine H4 receptor; test: Inverse agonist activity at human histamine H4 receptor assessed as inhibition of [35S]GTPgammaS binding after 15 mins by scintillation proximity assay; format: functional
Histamine H4 receptor [5] = target: T1, Histamine H4 receptor; test: Inverse agonist activity at human histamine H4 receptor assessed as inhibition of [35S]GTPgammaS binding after 15 mins by scintillation proximity assay relative to control; format: functional; design: concentration or dose not given beside the values
[6] = Half life in rat microsomes; format: ADME, Microsome
CYP1A2 = target: T2, CYP1A2 (Homo sapiens, UniProt P05177); test: Inhibition of CYP1A2 at 1 uM; format: ADME
T2 sequence (P05177 whole entry): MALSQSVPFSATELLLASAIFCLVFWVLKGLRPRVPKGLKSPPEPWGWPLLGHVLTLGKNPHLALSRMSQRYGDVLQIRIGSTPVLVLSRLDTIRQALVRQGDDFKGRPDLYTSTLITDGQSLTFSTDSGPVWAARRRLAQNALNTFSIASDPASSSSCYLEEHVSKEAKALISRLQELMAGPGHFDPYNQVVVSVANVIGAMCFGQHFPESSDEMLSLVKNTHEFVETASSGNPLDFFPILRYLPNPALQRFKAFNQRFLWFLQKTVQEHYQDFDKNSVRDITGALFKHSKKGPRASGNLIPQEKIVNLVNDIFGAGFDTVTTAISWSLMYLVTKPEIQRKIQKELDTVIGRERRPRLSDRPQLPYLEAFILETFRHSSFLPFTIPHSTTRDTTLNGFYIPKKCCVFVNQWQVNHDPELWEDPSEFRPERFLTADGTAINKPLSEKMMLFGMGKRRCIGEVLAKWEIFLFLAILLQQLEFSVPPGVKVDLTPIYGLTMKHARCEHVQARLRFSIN
In short: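 CYP1A2 inhibition tested at 1 µM. Percent inhibition reported.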

[7] = Oral bioavailability in rat at 5 mg/kg; format: ADME, organism-based; details: in vivo
In short: (§2)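 Rat pharmacokinetic study with oral dosing at 5 mg/kg.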

Rattus norvegicus = test: Volume of distribution in rat at 5 mg/kg, po; format: ADME, organism-based; design: dose 5 mg/kg, route oral; details: in vivo; in short: as §2
[8] = Oral bioavailability in dog; format: ADME, organism-based, Canis lupus familiaris; details: in vivo
[9] = Oral bioavailability in Cynomolgus monkey; format: ADME, organism-based, Macaca fascicularis; details: in vivo
Histamine H1 receptor = Histamine H1 receptor (Homo sapiens, UniProt P35367); test: Binding affinity to histamine H1 receptor
[10] = Volume of distribution in Cynomolgus monkey; format: ADME, organism-based, Macaca fascicularis; details: in vivo
[11] = Clearance in dog; format: ADME, organism-based, Canis lupus familiaris; details: in vivo
[12] = Clearance in Cynomolgus monkey; format: ADME, organism-based, Macaca fascicularis; details: in vivo
Histamine H2 receptor = Histamine H2 receptor (Homo sapiens, UniProt P25021); test: Binding affinity to histamine H2 receptor
[13] = Volume of distribution in dog; format: ADME, organism-based, Canis lupus familiaris; details: in vivo
Histamine H3 receptor = Histamine H3 receptor (Homo sapiens, UniProt Q9Y5N1); test: Binding affinity to histamine H3 receptor
[14] = Clearance in rat at 5 mg/kg, po; format: ADME, organism-based; design: dose 5 mg/kg, route oral; details: in vivo; in short: as §2

Histamine H2 receptor, sequence (P25021 whole entry): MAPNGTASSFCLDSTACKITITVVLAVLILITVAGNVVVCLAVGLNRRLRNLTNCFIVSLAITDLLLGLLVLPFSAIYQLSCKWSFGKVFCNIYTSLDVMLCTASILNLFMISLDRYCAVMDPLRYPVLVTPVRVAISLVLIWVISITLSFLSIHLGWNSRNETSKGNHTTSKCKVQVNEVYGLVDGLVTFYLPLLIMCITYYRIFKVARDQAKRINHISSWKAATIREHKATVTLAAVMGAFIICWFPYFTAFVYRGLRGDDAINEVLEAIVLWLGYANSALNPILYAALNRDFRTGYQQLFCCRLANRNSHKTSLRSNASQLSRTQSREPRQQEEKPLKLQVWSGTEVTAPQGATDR
Histamine H3 receptor, sequence (Q9Y5N1 whole entry): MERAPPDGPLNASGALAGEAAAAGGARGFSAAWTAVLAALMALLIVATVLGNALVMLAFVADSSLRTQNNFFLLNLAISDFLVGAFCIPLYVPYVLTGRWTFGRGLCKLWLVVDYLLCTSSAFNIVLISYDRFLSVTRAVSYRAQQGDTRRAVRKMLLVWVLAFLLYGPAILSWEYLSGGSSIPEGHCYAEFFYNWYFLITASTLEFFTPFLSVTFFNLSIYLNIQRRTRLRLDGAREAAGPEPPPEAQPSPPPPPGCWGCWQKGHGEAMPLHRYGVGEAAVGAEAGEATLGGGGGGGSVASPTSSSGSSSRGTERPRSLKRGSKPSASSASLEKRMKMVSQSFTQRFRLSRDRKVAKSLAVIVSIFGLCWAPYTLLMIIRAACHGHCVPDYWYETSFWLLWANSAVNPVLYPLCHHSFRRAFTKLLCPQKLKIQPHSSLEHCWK
Histamine H1 receptor, sequence (P35367 whole entry): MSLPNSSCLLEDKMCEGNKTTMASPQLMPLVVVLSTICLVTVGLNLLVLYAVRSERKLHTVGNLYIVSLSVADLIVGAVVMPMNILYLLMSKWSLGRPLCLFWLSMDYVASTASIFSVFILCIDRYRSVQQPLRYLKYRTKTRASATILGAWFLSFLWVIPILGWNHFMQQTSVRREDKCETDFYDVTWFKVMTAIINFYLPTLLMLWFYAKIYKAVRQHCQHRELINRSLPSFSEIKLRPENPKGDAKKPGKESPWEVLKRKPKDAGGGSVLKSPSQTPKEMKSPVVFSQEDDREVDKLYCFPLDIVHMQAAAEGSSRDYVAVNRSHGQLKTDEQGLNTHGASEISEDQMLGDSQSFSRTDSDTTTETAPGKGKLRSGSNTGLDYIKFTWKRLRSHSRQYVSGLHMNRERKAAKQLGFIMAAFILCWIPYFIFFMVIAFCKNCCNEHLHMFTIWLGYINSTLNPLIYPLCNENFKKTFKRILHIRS

| SMILES | remaining at 10 min [1] | IC50 (Histamine H4 receptor [2]) | further results |
| --- | --- | --- | --- |
| CNC1CCN(c2nc(C)nc3c2oc2ccc(Cl)cc23)C1 (stereo not drawn) | 95% | 1600 nM |  |
| CN[C@@H]1CCN(c2ncnc3c2oc2cc(Cl)ccc23)C1 |  | 171 nM |  |
| CN1CCN(c2ncnc3c2oc2ccc(Cl)cc23)CC1 | 1% | 19 nM | IC50 (Histamine H4 receptor [3]): 19 nM |
| CNC1CCCN(c2ncnc3c2oc2ccc(Cl)cc23)C1 (stereo not drawn) |  | > 10000 nM |  |
| CN1C2CCC1CN(c1ncnc3c1oc1ccc(Cl)cc13)C2 | 62% | 440 nM |  |
| CN[C@@H]1CCN(c2nc(C(F)(F)F)nc3c2oc2ccc(Cl)cc23)C1 |  | 14200 nM |  |
| CNC1(C)CCN(c2ncnc3c2oc2ccc(Cl)cc23)C1 (stereo not drawn) |  | 1400 nM |  |
| CN1C[C@@H]2C[C@H]1CN2c1ncnc2c1oc1ccc(Cl)cc12 | 75% | 111 nM | IC50 (Histamine H4 receptor [4]): 70 nM; inhibition (Histamine H4 receptor [5]): 105% |
| CN[C@@H]1CCN(c2nc(N)nc3c2oc2ccc(Cl)cc23)C1 | 62% | 1 nM | inhibition at 1 µM (CYP1A2): 45%; bioavailability [7]: 5%; Vd (Rattus norvegicus): 71 L/kg; bioavailability [8]: 36%; bioavailability [9]: 99%; IC50 (Histamine H1 receptor): > 30000 nM; Vd [10]: 25 L/kg; clearance [11]: 52 mL/min/kg; clearance [12]: 62 mL/min/kg; IC50 (Histamine H4 receptor [4]): 3 nM; half-life [6]: 13 min; IC50 (Histamine H2 receptor): > 30000 nM; Vd [13]: 26 L/kg; IC50 (Histamine H3 receptor): 5800 nM; inhibition (Histamine H4 receptor [5]): 138%; CL/F [14]: 117 mL/min/kg |
| CNC1CCN(c2ncnc3c2oc2ccc(-c4ccccc4)cc23)C1 (stereo not drawn) | 97% | > 10000 nM |  |
| CN1CC2CCC1CN2c1ncnc2c1oc1ccc(Cl)cc12 (stereo not drawn) | 66% | 169 nM |  |
| Clc1ccc2oc3c(N4CC5CCCNC5C4)ncnc3c2c1 (stereo not drawn) |  | 1400 nM |  |
| CCNC1CCN(c2ncnc3c2oc2ccc(Cl)cc23)C1 (stereo not drawn) |  | > 10000 nM |  |
| CN[C@@H]1CCN(c2ncnc3c2oc2ccc(Cl)cc23)C1 |  | 33 nM | Stability ([1]; 10 min): 92%; IC50 (Histamine H4 receptor [4]): 41 nM; t1/2 [6]: 19 min |
| COc1nc(N2CCN(C)CC2)c2oc3ccc(Cl)cc3c2n1 | 13% | 90 nM |  |
| Clc1ccc2oc3c(N4CCN5CCCC5C4)ncnc3c2c1 (stereo not drawn) | 0% | 236 nM |  |
| CN1CCN(c2nc(C3CC3)nc3c2oc2ccc(Cl)cc23)CC1 | 8% | 310 nM |  |
| CNC(=O)c1ccc2oc3c(N4CCC(NC)C4)ncnc3c2c1 (stereo not drawn) |  | > 30000 nM |  |
| CN1CCN(c2nc(-c3ccccc3)nc3c2oc2ccc(Cl)cc23)CC1 | 40% | > 30000 nM |  |

Now from value to molecule, other results behind:

| remaining at 10 min [1] | IC50 (Histamine H4 receptor [2]) | SMILES | further results |
| --- | --- | --- | --- |
| 1% | 1900 nM | CC1CN(c2ncnc3c2oc2ccc(Cl)cc23)CCN1C (stereo not drawn) |  |
| 106% | > 10000 nM | CN1CCN(c2nc(C(=O)O)nc3c2oc2ccc(Cl)cc23)CC1 |  |
|  | 10000 nM | CC1CN(c2ncnc3c2oc2ccc(Cl)cc23)CC(C)N1C (stereo not drawn) |  |
| 74% | 86 nM | CN[C@@H]1CCN(c2ncnc3c2oc2ccc(C)cc23)C1 |  |
| 80% | > 30000 nM | CNC1CCN(c2ncnc3c2oc2ccc(C(=O)O)cc23)C1 (stereo not drawn) |  |
| 103% | 285 nM | CN[C@H]1CCN(c2ncnc3c2oc2ccc(Cl)cc23)C1 | IC50 (Histamine H4 receptor [4]): 292 nM; half-life [6]: 73 min; inhibition (Histamine H4 receptor [5]): 122% |
| 0% | 37 nM | Cc1nc(N2CCN(C)CC2)c2oc3ccc(Cl)cc3c2n1 |  |
| 18% | 21000 nM | CN(C)C1CCN(c2ncnc3c2oc2ccc(Cl)cc23)C1 (stereo not drawn) |  |
| 95% | 6200 nM | CNC1CCN(c2ncnc3c2oc2ccc(C#N)cc23)C1 (stereo not drawn) |  |
| 80% | 95 nM | CNC1CCN(c2ncnc3c2oc2ccc(Cl)cc23)C1 (stereo not drawn) |  |
| 107% | 126 nM | NC1CCN(c2ncnc3c2oc2ccc(Cl)cc23)C1 (stereo not drawn) |  |
| 7% | 83 nM | CN1CCN(c2nc(C(F)(F)F)nc3c2oc2ccc(Cl)cc23)CC1 | IC50 (Histamine H4 receptor [4]): 39 nM; inhibition (Histamine H4 receptor [5]): 100% |
| 68% | 13 nM | CN[C@H]1CCN(c2nc(N)nc3c2oc2ccc(Cl)cc23)C1 | IC50 (Histamine H4 receptor [4]): 4 nM; half-life [6]: 21 min |
| 59% | 30 nM | CN[C@@H]1CCN(c2ncnc3c2oc2ccc(C(F)(F)F)cc23)C1 |  |
| 89% | 87 nM | CNC1CN(c2ncnc3c2oc2ccc(Cl)cc23)C1 | IC50 (Histamine H4 receptor [4]): 76 nM; inhibition (Histamine H4 receptor [5]): 149% |
| 83% | 1000 nM | CN1CCN(c2nc(O)nc3c2oc2ccc(Cl)cc23)CC1 |  |
|  | > 10000 nM | CNC1CCN(c2ncnc3c2oc2ccc(Cl)cc23)CC1 |  |
